Results: ChEMBL document CHEMBL3259550, “Polycyclic propargylamine and acetylene derivatives as multifunctional neuroprotective agents” (Eur J Med Chem, 2014)
The source made the active and inactive calls. No cut-off for these calls is given here.

Legend:
[1] = organism: Papio papio; assay: Inhibition of MAO-B in baboon liver mitochondrial fraction using MMTP substrate at 300 uM
[2] = Antiapoptotic activity against serum deprivation-induced human SK-N-BE(2) cells assessed as viable cells at 10 uM after 36 hrs incubation by DePsipher agent relative to control; assay type: functional
Summary of the method: (§1)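 SK-N-BE(2) neuroblastoma cells grown in F12 with 10% FBS, Pen/Strep and fungizone at 37 °C. At 80% confluency they were serum-deprived for 24 h, then seeded at 1 x 10^6 cells per 2 mL serum-deprived medium containing compound in DMSO (1.25% v/v final). Cells were incubated 36 h, stained with DePsipher dye 20 min at 37 °C and run by flow cytometry (50 000 events; FL-1 green, FL-2 red). % viable = (Q1+Q2)/(Qtotal−Q3) x 100. Tests in triplicate.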

[3] = Antiapoptotic activity against serum deprivation-induced human SK-N-BE(2) cells assessed as improvement in cell health at 1 mM to 10 uM after 36 hrs incubation by DePsipher agent relative to 1.25% DMSO; assay type: functional
Summary of the method: as §1

[4] = Antiapoptotic activity against serum deprivation-induced human SK-N-BE(2) cells assessed as improvement in cell health at 1 mM to 10 uM after 36 hrs incubation by DePsipher agent relative to non-induced cells; assay type: functional
Summary of the method: as §1

[5] = Antiapoptotic activity against serum deprivation-induced human SK-N-BE(2) cells assessed as apoptotic cells at 1 mM to 10 uM after 36 hrs incubation by DePsipher agent relative to 1.25% DMSO; assay type: functional
Summary of the method: as §1

In the case of C#CCN(C)[C@H](C)Cc1ccccc1, the inhibition [1] is reported as 93.3% and the Activity [2] is reported as 77%.
For C#CCNC12OC3C4C5CC(C6C5C3C61)C42 (racemic), the inhibition [1] was “inactive”, the Activity [2] was 88% and the Activity [3] was 9%.
Molecule C#CCN has an inhibition [1] of 19.9% and an Activity [2] of 79%.
For C#CCNC12OC3C4C5CC(C6C5C3(C)C61)C42 (racemic), the “improvement in cell health” value [4] was “Active”, the inhibition [1] was 11.7% and the Activity [2] was 97%. It also gave an Activity [3] of 9%.
With COCCOC(=O)C1=C(C)NC(C)=C(C(=O)OC(C)C)C1c1cccc([N+](=O)[O-])c1 (stereo not drawn) the Activity [2] was “inactive”.
For OC1(C#Cc2ccccc2)C2C3CC4C5C3CC2C5C41 (racemic), the Activity [5] was 2.8%, the “improvement in cell health” value [4] was “Active” and the inhibition [1] was 73.3%. For the same molecule, the Activity [2] was 98% and the Activity [3] was 9%.
In the case of c1ccc(CNC23OC4C5C6CC(C7C6C4C72)C53)cc1 (stereo not drawn), the inhibition [1] is reported as 14.6%, the Activity [2] is reported as 67% and the Activity [3] is reported as 9%.
Molecule C#CCN(CC#C)C12CC3CC(CC(C3)C1)C2 has an inhibition [1] of 14%, an Activity [2] of 68% and an Activity [3] of 9%.
C#CCN1C2C3C4CC5C6C4C2C6(C)C1(O)C53 (racemic) showed an inhibition [1] of 10.8%, an Activity [2] of 67% and an Activity [3] of 9%.
In the case of C#CC12OC3(O)C4C5CC(C6C5C3(C)C61)C42 (racemic), the Activity [5] is reported as 0.5%, the “improvement in cell health” value [4] is reported as “Active” and the inhibition [1] is reported as “inactive”. For the same molecule, the Activity [2] was 100% and the Activity [3] was 9%.
With C#CCN1C2C3C4CC5C6C4C2C6C1(O)C53 (racemic) the “improvement in cell health” value [4] was “Active”, the inhibition [1] was 5.83% and the Activity [2] was 93%. The Activity [3] was 9%.
For C#CCN(Cc1ccccc1)C12CC3CC(CC(C3)C1)C2, the inhibition [1] was 20.1%, the Activity [2] was 70% and the Activity [3] was 9%.
